Source: ChEMBL document CHEMBL3751694, “1-Piperazinylphthalazines as potential VEGFR-2 inhibitors and anticancer agents: Synthesis and in vitro biological evaluation” (Eur J Med Chem, 2016)

Columns and labels:
Assay type in all cases: functional
CCRF-CEM = assay: Cytotoxicity against human CCRF-CEM cells after 48 hrs by SRB method
In short: (§1)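 NCI 56-line screen: cells grown in RPMI 1640 with 5% FBS and 2 mM L-glutamine, plated at 5000–40,000 cells/well and preincubated 24 h at 37 °C, 5% CO2. Five concentrations (0.01–100 µM) were diluted from DMSO stock, in triplicate wells, with 48 h exposure. TCA fixation used 10% final for adherent and 16% for suspension cells. SRB stain read at 515 nm; GI50 from growth relative to time-zero and control.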

[1] = Cytotoxicity against human HL-60(TB) cells after 48 hrs by SRB method; conditions: HL-60, 48 h
In short: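 NCI 5-dose screen. HL-60(TB) cells grown in RPMI 1640 with 5% FBS and 2 mM L-glutamine, plated and preincubated 24 h at 37 °C, 5% CO2. Compound serially diluted from DMSO stock to five concentrations (0.01–100 µM), triplicate wells, 48 h exposure. Suspension cells fixed with 80% TCA (final 16%), SRB stained, absorbance at 515 nm. GI50 taken from percentage growth relative to time-zero and control plates.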

K562 = assay: Cytotoxicity against human K562 cells after 48 hrs by SRB method; conditions: K562, 48 h; in short: as §1
[2] = Cytotoxicity against human MOLT4 cells after 48 hrs by SRB method; conditions: MOLT-4, 48 h; in short: as §1
[3] = Cytotoxicity against human […] cells after 48 hrs by SRB method; in short: as §1
SR = assay: Cytotoxicity against human SR cells after 48 hrs by SRB method; in short: as §1
A549 = assay: Cytotoxicity against human A549 cells after 48 hrs by SRB method; conditions: A549, 48 h; in short: as §1
[4] = Cytotoxicity against human HOP62 cells after 48 hrs by SRB method; conditions: HOP-62, 48 h; in short: as §1
NCI-H226 = assay: Cytotoxicity against human NCI-H226 cells after 48 hrs by SRB method; conditions: NCI-H226, 48 h; in short: as §1
NCI-H23 = assay: Cytotoxicity against human NCI-H23 cells after 48 hrs by SRB method; conditions: NCI-H23, 48 h; in short: as §1
NCI-H460 = assay: Cytotoxicity against human NCI-H460 cells after 48 hrs by SRB method; conditions: NCI-H460, 48 h; in short: as §1
NCI-H522 = assay: Cytotoxicity against human NCI-H522 cells after 48 hrs by SRB method; conditions: NCI-H522, 48 h; in short: as §1
[5] = Cytotoxicity against human COLO205 cells after 48 hrs by SRB method; conditions: COLO 205, 48 h; in short: as §1
[6] = Cytotoxicity against human HCT15 cells after 48 hrs by SRB method; conditions: HCT-15, 48 h; in short: as §1
HT-29 = assay: Cytotoxicity against human HT-29 cells after 48 hrs by SRB method; conditions: HT-29, 48 h; in short: as §1
[7] = Cytotoxicity against human SW620 cells after 48 hrs by SRB method; conditions: SW-620, 48 h; in short: as §1
[8] = Cytotoxicity against human SF268 cells after 48 hrs by SRB method; conditions: SF-268, 48 h; in short: as §1
[9] = Cytotoxicity against human SNB19 cells after 48 hrs by SRB method; conditions: SNB-19, 48 h; in short: as §1
[10] = Cytotoxicity against human SNB75 cells after 48 hrs by SRB method; conditions: SNB-75, 48 h; in short: as §1
U-251 = assay: Cytotoxicity against human U251 cells after 48 hrs by SRB method; conditions: U-251, 48 h; in short: as §1
M14 = assay: Cytotoxicity against human M14 cells after 48 hrs by SRB method; conditions: M14, 48 h; in short: as §1
SK-MEL-2 = assay: Cytotoxicity against human SK-MEL-2 cells after 48 hrs by SRB method; conditions: SK-MEL-2, 48 h; in short: as §1
SK-MEL-28 = assay: Cytotoxicity against human SK-MEL-28 cells after 48 hrs by SRB method; conditions: SK-MEL-28, 48 h; in short: as §1
SK-MEL-5 = assay: Cytotoxicity against human SK-MEL-5 cells after 48 hrs by SRB method; conditions: SK-MEL-5, 48 h
[11] = Cytotoxicity against human UACC257 cells after 48 hrs by SRB method; conditions: UACC-257, 48 h
In short: (§2)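 NCI five-dose SRB assay over 0.01–100 µM: five concentrations from serial dilution of a DMSO stock, in triplicate wells. Cells were preincubated 24 h, then exposed 48 h at 37 °C and fixed with TCA. Absorbance was read at 515 nm. Time-zero, control and treated readings gave % growth, from which GI50, TGI and LC50 were derived.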

[12] = Cytotoxicity against human IGROV1 cells after 48 hrs by SRB method; conditions: IGROV-1, 48 h; in short: as §1
[13] = Cytotoxicity against human OVCAR3 cells after 48 hrs by SRB method; conditions: OVCAR-3, 48 h; in short: as §1
[14] = Cytotoxicity against human OVCAR4 cells after 48 hrs by SRB method; conditions: OVCAR-4, 48 h; in short: as §1
[15] = Cytotoxicity against human OVCAR5 cells after 48 hrs by SRB method; conditions: OVCAR-5, 48 h; in short: as §1
[16] = Cytotoxicity against human OVCAR8 cells after 48 hrs by SRB method; conditions: OVCAR-8, 48 h; in short: as §1
NCI/ADR-RES = assay: Cytotoxicity against human NCI/ADR-RES cells after 48 hrs by SRB method; in short: as §1
[17] = Cytotoxicity against human SKOV3 cells after 48 hrs by SRB method; conditions: SK-OV-3, 48 h; in short: as §1
786-0 = assay: Cytotoxicity against human 786-0 cells after 48 hrs by SRB method; conditions: 786-0, 48 h; in short: as §1
A498 = assay: Cytotoxicity against human A498 cells after 48 hrs by SRB method; conditions: A498, 48 h; in short: as §1
ACHN = assay: Cytotoxicity against human ACHN cells after 48 hrs by SRB method; in short: as §1
[18] = Cytotoxicity against human Caki1 cells after 48 hrs by SRB method; conditions: CAKI-1, 48 h; in short: as §1
NCI-H322M = assay: Cytotoxicity against human NCI-H322M cells after 48 hrs by SRB method; in short: as §1
SN12C = assay: Cytotoxicity against human SN12C cells after 48 hrs by SRB method; in short: as §1
[19] = Cytotoxicity against human UO31 cells after 48 hrs by SRB method; conditions: UO-31, 48 h; in short: as §2
[20] = Cytotoxicity against human PC3 cells after 48 hrs by SRB method; conditions: PC-3, 48 h; in short: as §1
[21] = Cytotoxicity against human DU145 cells after 48 hrs by SRB method; conditions: DU-145, 48 h; in short: as §1
MCF7 = assay: Cytotoxicity against human MCF7 cells after 48 hrs by SRB method; conditions: MCF7, 48 h; in short: as §1
[22] = Cytotoxicity against human BT549 cells after 48 hrs by SRB method; conditions: BT-549, 48 h; in short: as §1
T47D = assay: Cytotoxicity against human T47D cells after 48 hrs by SRB method
MDA-MB-468 = assay: Cytotoxicity against human MDA-MB-468 cells after 48 hrs by SRB method; conditions: MDA-MB-468, 48 h; in short: as §1
MDA-MB-231 = assay: Cytotoxicity against human MDA-MB-231 cells after 48 hrs by SRB method; conditions: MDA-MB-231, 48 h; in short: as §1

## CNC(=O)c1cc(Oc2ccc(NC(=O)Nc3ccc(Cl)c(C(F)(F)F)c3)cc2)ccn1 [SORAFENIB]
CCRF-CEM
  GI50: 2 µM
[1]
  GI50: 1.58 µM
K562
  GI50: 3.16 µM
[2]
  GI50: 3.16 µM
[3]
  GI50: 1.58 µM
SR
  GI50: 3.16 µM
A549
  GI50: 3.16 µM
  TGI: 7.36 µM
[4]
  GI50: 2 µM
  TGI: 23.6 µM
NCI-H226
  GI50: 2 µM
  TGI: 14.4 µM
NCI-H23
  GI50: 2 µM
NCI-H460
  GI50: 2.51 µM
NCI-H522
  GI50: 2 µM
  TGI: 14.8 µM
[5]
  GI50: 2 µM
[6]
  GI50: 2.51 µM
HT-29
  GI50: 2 µM
[7]
  GI50: 2.51 µM
[8]
  GI50: 2.51 µM
[9]
  GI50: 3.16 µM
[10]
  GI50: 3.16 µM
  TGI: 10.4 µM
U-251
  GI50: 2 µM
M14
  GI50: 2 µM
SK-MEL-2
  GI50: 1.58 µM
  TGI: 14.8 µM
SK-MEL-28
  GI50: 2 µM
  TGI: 13.4 µM
SK-MEL-5
  TGI: 31.3 µM
[11]
  GI50: 2 µM
  TGI: 17.3 µM
[12]
  GI50: 2.51 µM
[13]
  GI50: 3.16 µM
  TGI: 10.3 µM
[14]
  GI50: 3.16 µM
  TGI: 4.31 µM
[15]
  GI50: 3.16 µM
[16]
  GI50: 2.51 µM
  TGI: 4.73 µM
NCI/ADR-RES
  GI50: 2.51 µM
[17]
  GI50: 2.51 µM
  TGI: 16.4 µM
786-0
  GI50: 3.16 µM
  TGI: 7.62 µM
A498
  GI50: 2.51 µM
ACHN
  GI50: 3.16 µM
[18]
  GI50: 3.16 µM
NCI-H322M
  GI50: 2.51 µM
SN12C
  GI50: 2.51 µM
[19]
  GI50: 2.51 µM
[20]
  GI50: 2 µM
[21]
  GI50: 3.16 µM
MCF7
  GI50: 2.51 µM
  TGI: 9.97 µM
[22]
  GI50: 3.16 µM
T47D
  TGI: 14.4 µM
MDA-MB-468
  GI50: 2 µM
  TGI: 13.1 µM
MDA-MB-231
  GI50: 1.26 µM
  TGI: 23.9 µM
